Article PMC3177601 (Bioorganic & medicinal chemistry letters, 2009)
Where two headings read alike, the source gives them in different places.

Experiments:
[1] = target: T1, M2 (Homo sapiens, UniProt P08172); experiment: M2 calcium mobilization assay in M2 CHO cells co-transfected with Gqi5; format: cell-based
T1 sequence (P08172 1-466): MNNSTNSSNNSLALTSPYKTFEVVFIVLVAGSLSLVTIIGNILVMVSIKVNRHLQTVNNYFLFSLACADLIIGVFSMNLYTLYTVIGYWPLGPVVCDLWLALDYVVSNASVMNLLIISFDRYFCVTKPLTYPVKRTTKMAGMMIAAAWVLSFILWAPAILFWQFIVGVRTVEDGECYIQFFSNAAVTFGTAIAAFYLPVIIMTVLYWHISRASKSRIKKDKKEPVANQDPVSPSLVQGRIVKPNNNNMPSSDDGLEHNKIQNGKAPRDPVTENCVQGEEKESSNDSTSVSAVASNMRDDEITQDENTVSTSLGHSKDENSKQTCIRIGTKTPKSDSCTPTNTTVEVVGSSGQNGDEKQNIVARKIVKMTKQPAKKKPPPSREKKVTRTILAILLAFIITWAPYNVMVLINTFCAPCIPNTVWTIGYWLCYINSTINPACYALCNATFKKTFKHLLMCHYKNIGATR
Method in brief: (§1)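 Test compound at 30 μM is added with an EC20 concentration of ACh. Readout is intracellular calcium mobilization in CHO cells expressing the given mAChR subtype; M2 and M4 cells are co-transfected with Gqi5 for calcium coupling. Values are means of at least three independent determinations.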

[2] = target: T2, M4 (Homo sapiens, UniProt P08173); experiment: M4 calcium mobilization assay in M4 CHO cells co-transfected with Gqi5; format: cell-based
T2 sequence (P08173 1-479): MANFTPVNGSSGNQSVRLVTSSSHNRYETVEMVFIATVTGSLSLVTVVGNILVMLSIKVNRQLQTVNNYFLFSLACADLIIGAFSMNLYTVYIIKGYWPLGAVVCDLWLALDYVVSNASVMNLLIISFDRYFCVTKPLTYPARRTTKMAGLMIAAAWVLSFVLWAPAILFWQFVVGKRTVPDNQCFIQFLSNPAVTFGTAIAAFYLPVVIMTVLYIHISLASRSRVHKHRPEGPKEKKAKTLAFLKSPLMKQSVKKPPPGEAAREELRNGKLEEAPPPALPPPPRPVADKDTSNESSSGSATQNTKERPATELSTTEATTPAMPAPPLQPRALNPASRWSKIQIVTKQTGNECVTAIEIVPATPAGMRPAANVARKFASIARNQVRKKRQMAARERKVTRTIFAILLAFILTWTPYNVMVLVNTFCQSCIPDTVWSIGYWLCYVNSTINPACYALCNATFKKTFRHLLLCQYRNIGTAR
Method in brief: as §1

[3] = tested on: M1–M4; experiment: mAChR selectivity CRCs at M1-M5 CHO cells with submaximal ACh; format: cell-based; details: CRCs at M1-M5 CHO cells with EC20 of ACh
Method in brief: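 Test compound concentration-response curves are run against an EC20 of ACh in mAChR-expressing CHO cells, read out as intracellular calcium mobilization. M2 and M4 lines are co-transfected with Gqi5. Response is expressed as % of ACh maximum. Values are means of at least three independent determinations.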

[4] = target: T3, M5 (Homo sapiens, UniProt P08912); details: 30 μM compound; cited from earlier work
T3 sequence (P08912 1-532): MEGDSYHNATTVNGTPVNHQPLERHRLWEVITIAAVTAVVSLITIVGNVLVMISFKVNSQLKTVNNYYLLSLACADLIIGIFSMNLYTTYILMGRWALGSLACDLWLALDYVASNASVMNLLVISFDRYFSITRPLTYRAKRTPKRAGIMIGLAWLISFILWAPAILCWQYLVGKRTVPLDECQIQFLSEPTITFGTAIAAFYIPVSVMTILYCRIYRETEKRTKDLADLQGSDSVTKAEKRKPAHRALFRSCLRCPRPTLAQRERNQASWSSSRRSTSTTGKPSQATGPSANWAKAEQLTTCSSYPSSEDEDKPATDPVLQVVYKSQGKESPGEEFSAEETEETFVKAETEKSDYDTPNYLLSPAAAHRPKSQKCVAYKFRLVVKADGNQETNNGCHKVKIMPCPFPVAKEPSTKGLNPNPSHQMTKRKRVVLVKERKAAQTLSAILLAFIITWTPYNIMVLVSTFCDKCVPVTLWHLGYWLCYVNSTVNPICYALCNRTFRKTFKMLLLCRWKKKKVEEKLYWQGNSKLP

[5] = target: T3, M5; details: cited from earlier work
[6] = target: T4, M1 (Homo sapiens, UniProt P11229); experiment: M1 PAM intracellular calcium mobilization assay in M1 CHO cells; format: cell-based; details: at 30 μM
T4 sequence (P11229 1-460): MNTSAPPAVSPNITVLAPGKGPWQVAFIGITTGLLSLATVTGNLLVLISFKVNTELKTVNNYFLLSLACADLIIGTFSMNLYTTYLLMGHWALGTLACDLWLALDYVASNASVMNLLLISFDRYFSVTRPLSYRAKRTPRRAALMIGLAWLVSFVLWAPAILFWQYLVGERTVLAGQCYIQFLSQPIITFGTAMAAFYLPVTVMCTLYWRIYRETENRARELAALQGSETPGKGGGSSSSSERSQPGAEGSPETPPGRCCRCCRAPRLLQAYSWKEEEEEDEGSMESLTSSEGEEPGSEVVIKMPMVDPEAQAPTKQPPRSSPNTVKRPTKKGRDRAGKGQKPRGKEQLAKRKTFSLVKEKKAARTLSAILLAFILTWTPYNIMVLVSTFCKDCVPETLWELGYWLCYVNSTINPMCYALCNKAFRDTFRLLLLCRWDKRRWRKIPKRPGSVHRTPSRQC
Method in brief: as §1

[7] = target: M3 (Homo sapiens, UniProt P20309); experiment: M3 calcium mobilization assay in M3 CHO cells; format: cell-based; details: at 30 μM
Method in brief: as §1

[8] = target: T3, M5; experiment: M5 fold-shift experiments of the ACh CRC in M5 CHO cells; format: cell-based; details: 30 μM compound
Method in brief: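 Fold-shift assay in M5 CHO cells: a full ACh concentration-response curve is run with or without 30 μM test compound, read out as intracellular calcium mobilization. Potentiation is taken as the leftward shift of the ACh curve. Values are means of at least three independent determinations.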

[9] = at 30 μM, cells co-transfected with Gqi5

Chain of M3 (P20309 whole entry): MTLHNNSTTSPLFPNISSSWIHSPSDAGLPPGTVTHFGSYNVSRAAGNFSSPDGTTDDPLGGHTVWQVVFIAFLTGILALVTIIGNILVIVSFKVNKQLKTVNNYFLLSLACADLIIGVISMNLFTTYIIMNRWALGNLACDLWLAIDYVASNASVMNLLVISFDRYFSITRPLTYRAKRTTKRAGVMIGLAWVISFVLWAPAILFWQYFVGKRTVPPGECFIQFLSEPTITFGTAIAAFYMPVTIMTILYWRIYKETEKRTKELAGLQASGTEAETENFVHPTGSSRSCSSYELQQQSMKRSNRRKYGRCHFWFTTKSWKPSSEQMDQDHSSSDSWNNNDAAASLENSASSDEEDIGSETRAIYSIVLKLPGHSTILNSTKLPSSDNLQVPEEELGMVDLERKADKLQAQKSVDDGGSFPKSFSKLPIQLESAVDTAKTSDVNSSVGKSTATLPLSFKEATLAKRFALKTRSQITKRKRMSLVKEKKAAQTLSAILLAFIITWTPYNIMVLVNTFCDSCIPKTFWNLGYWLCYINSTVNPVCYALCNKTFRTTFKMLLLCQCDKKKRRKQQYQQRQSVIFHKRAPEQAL

For O=C1C(=O)N(Cc2ccc(Br)cc2)c2ccccc21 [VU0119498], the “activity at M2” value ([1]; Gi/o-coupled M2, cells co-transfected with Gqi5) was “devoid of activity” and the “activity at M4” value ([2]; Gi/o-coupled M4, cells co-transfected with Gqi5) was “devoid of activity”.

With O=C1C(=O)N(Cc2ccc(-c3ccccc3)cc2)c2cc(OC(F)(F)F)ccc21 [compound 12] the mAChR selectivity [3] was “lost”.

For COc1ccc(CN2C(=O)C(=O)c3cc(OC(F)(F)F)ccc32)cc1 [VU0238429], the “leftward shift of the ACh CRC at M5” value [4] is given as 14 fold, the “increase of ACh affinity for M5” value ([5]; 30 μM compound) is given as ~ 11 fold and the “displacement of [3H]-NMS from binding to M5” value [5] is given as “did not displace”.

For O=C1C(=O)N(Cc2ccc(Oc3ccccc3)cc2)c2ccc(OC(F)(F)F)cc21 [VU0400265], the “elevation of an ACh EC20 at M1” value [6] was “no elevation”, the “elevation of an ACh EC20 at M2” value [1, 9] was “no elevation” and the “elevation of an ACh EC20 / activation at M3” value [7] was “no elevation”. The “elevation of an ACh EC20 at M4” value [2, 9] was “no elevation” and the “leftward shift of the ACh CRC at M5” value [8] was ~ 5 fold.

With O=C1C(=O)N(Cc2ccc(-c3ccsc3)cc2)c2ccc(OC(F)(F)F)cc21 [6b] the “leftward shift of the ACh CRC at M5” value [8] was > 50 fold.

With COc1ccc(CN2C(=O)C(=O)c3ccc(OC(F)(F)F)cc32)cc1 [compound 11] the mAChR selectivity [3] was “lost”.

With O=C1C(=O)N(Cc2ccc(-c3ccccc3)cc2)c2ccc(OC(F)(F)F)cc21 [6a] the “elevation of an ACh EC20 / activation at M3” value [7] was “only modest activation” and the “leftward shift of the ACh CRC at M5” value [8] was > 50 fold.
